{
  "source": "ChEMBL document CHEMBL1142174",
  "about": "“Pyrazinoic acid and its n-propyl ester inhibit fatty acid synthase type I in replicating tubercle bacilli” (2007)",
  "key": {"[1]": {"system": "Mycobacterium tuberculosis variant bovis BCG", "experiment": "Inhibition of fatty acid synthase 1 in Mycobacterium bovis BCG assessed as incorporation of [1-14C]acetate in C16 biosynthesis at 1500 ug/ml at pH 6.8", "in_short": "(§1)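 M. bovis BCG was exposed to drug in medium at pH 6 or 6.8, then labelled with [1-14C]acetate. Extracted fatty acids were analysed by HPLC for 14C-labelled C16.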"}, "[2]": {"system": "Mycobacterium tuberculosis variant bovis BCG", "experiment": "Inhibition of fatty acid synthase 1 in Mycobacterium bovis BCG assessed as incorporation of [1-14C]acetate in C16 biosynthesis at 1500 ug/ml at pH 6.0", "in_short": "as §1"}},
  "data": [
    {"molecule": "O=C(O)c1cnccn1", "note": "[PYRAZINOIC ACID]", "values": [
      {"measurement": "inhibition", "setting": "[1]", "value": 30, "unit": "%"},
      {"measurement": "inhibition", "setting": "[2]", "value": 97, "unit": "%"}
    ]}
  ]
}
